Values after ≈ are worked out from the molar mass of the structure shown.
System: Mycobacterium tuberculosis
Test: Antitubercular activity against multi drug resistant Mycobacterium tuberculosis H37Rv after 5 days by microplate alamar blue assay
Format: functional
Conditions: 120 h
Procedure, shortened: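 Middlebrook 7H9 broth with compounds serially diluted on the plate over ten concentrations from 0.2 to 100. Sealed plates incubated 5 days at 37°C, then a fresh 1:1 mix of Alamar Blue and 10% Tween 80 was added for a further 24 h. Blue wells were scored as no growth and pink wells as growth.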

`COc1ccc(/C=C/C(=O)c2ccc(-n3cccc3)cc2)cc1` was tested. Which MIC did it give?
The MIC was 12.5 mg/L (≈ 41.2 µM).

For `COc1cc(C2CC(c3cccc([N+](=O)[O-])c3)=NN2C(C)=O)cc(OC)c1OC` (centres undefined), which MIC is on record?
Its MIC is 12.5 mg/L (≈ 31.3 µM).

Which MIC does the source give for `CC(=O)Nc1ccc(O)c(C2CC(c3ccc(Cl)cc3)=NN2C(=O)c2ccncc2)c1` (centres undefined) here?
Its MIC is 3.12 mg/L (≈ 7.17 µM).

With `COc1ccc(C2CC(c3ccc(-n4cccc4)cc3)=NN2C(C)=O)cc1OC` (centres undefined) as the compound, how does the MIC read?
The MIC was 12.5 mg/L (≈ 32.1 µM).

How did the MIC turn out when `Clc1ccc(-c2cc(-c3ccc(-n4cccc4)cc3)on2)cc1` was run?
The MIC was 50 mg/L (≈ 156 µM).

`Clc1cccc(Cl)c1-c1cc(-c2ccc(-n3cccc3)cc2)on1` was tested. Which MIC did it give?
Its MIC is 100 mg/L (≈ 282 µM).

Which MIC does the source give for `Cc1ccc(NC(=S)Nc2ccccc2-n2c(C)ccc2C)cc1` here?
The MIC was 50 mg/L (≈ 149 µM).

`Brc1ccccc1-c1cc(-c2ccc(-n3cccc3)cc2)on1` was tested. Which MIC did it give?
Its MIC is 100 mg/L (≈ 274 µM).

With `Clc1cccc(-c2cc(-c3ccc(-n4cccc4)cc3)on2)c1Cl` as the compound, how does the MIC read?
The MIC was 25 mg/L (≈ 70.4 µM).

With `CC(=O)N1N=C(c2ccc(-n3cccc3)cc2)CC1c1ccc(Cl)cc1Cl` (centres undefined) as the compound, how does the MIC read?
Its MIC is 25 mg/L (≈ 62.8 µM).

How did the MIC turn out when `O=C(/C=C/c1ccccc1Cl)c1ccc(-n2cccc2)cc1` was run?
The MIC was 25 mg/L (≈ 81.2 µM).

`Cc1ccc(C)n1-c1ccccc1NC(=S)Nc1ccc(Cl)c(Cl)c1` was tested. Which MIC did it give?
The MIC was 6.25 mg/L (≈ 16 µM).

Which MIC does the source give for `CC(=O)N1N=C(c2ccc(-n3cccc3)cc2)CC1c1ccc(Cl)cc1` (centres undefined) here?
Its MIC is 25 mg/L (≈ 68.7 µM).

With `Brc1cccc(-c2cc(-c3ccc(-n4cccc4)cc3)on2)c1` as the compound, how does the MIC read?
Its MIC is 50 mg/L (≈ 137 µM).

Which MIC does the source give for `Fc1ccc(-c2cc(-c3ccc(-n4cccc4)cc3)on2)cc1` here?
Its MIC is 12.5 mg/L (≈ 41.1 µM).

`O=C(/C=C/c1ccccc1)c1ccc(-n2cccc2)cc1` was tested. Which MIC did it give?
The MIC was 50 mg/L (≈ 183 µM).

Which MIC does the source give for `O=C(/C=C/c1ccc(Cl)cc1Cl)c1ccc(-n2cccc2)cc1` here?
The MIC was 25 mg/L (≈ 73.1 µM).

`CC(=O)N1N=C(c2ccc(-n3cccc3)cc2)CC1c1ccccc1` (centres undefined) was tested. Which MIC did it give?
The MIC was 25 mg/L (≈ 75.9 µM).

How did the MIC turn out when `Cc1ccc(C)n1-c1ccccc1NC(=S)Nc1ccccc1Br` was run?
The MIC was 50 mg/L (≈ 125 µM).

Which MIC does the source give for `Clc1ccc(-c2cc(-c3ccc(-n4cccc4)cc3)on2)c(Cl)c1` here?
Its MIC is 50 mg/L (≈ 141 µM).

Which MIC does the source give for `Clc1ccccc1-c1cc(-c2ccc(-n3cccc3)cc2)on1` here?
Its MIC is 25 mg/L (≈ 77.9 µM).

For `CC(C)c1ccc(/C=C/C(=O)c2ccc(-n3cccc3)cc2)cc1`, which MIC is on record?
The MIC was 12.5 mg/L (≈ 39.6 µM).

`Cc1ccc(C)n1-c1ccccc1NC(=S)Nc1ccc(F)cc1` was tested. Which MIC did it give?
The MIC was 1.6 mg/L (≈ 4.71 µM).

For `COc1cccc(C2CC(c3ccc(-n4cccc4)cc3)=NN2C(C)=O)c1` (centres undefined), which MIC is on record?
Its MIC is 6.25 mg/L (≈ 17.4 µM).

With `CC(=O)N1N=C(c2ccc(-n3cccc3)cc2)CC1c1ccccc1Br` (centres undefined) as the compound, how does the MIC read?
The MIC was 100 mg/L (≈ 245 µM).

Which MIC does the source give for `CC(=O)N1N=C(c2ccc(-n3cccc3)cc2)CC1c1c(Cl)cccc1Cl` (centres undefined) here?
Its MIC is 25 mg/L (≈ 62.8 µM).

With `O=C(/C=C/c1ccccc1O)c1ccc(-n2cccc2)cc1` as the compound, how does the MIC read?
Its MIC is 25 mg/L (≈ 86.4 µM).

Which MIC does the source give for `Cc1ccc(C)n1-c1ccccc1NC(=S)Nc1ccccc1` here?
Its MIC is 50 mg/L (≈ 156 µM).

`NC(=S)N1N=C(C/N=N/NC(=O)c2cccnc2)CC1c1ccccc1` (centres undefined) was tested. Which MIC did it give?
The MIC was 1.25 mg/L (≈ 3.4 µM).

With `O=C(/C=C/c1cccc(Cl)c1Cl)c1ccc(-n2cccc2)cc1` as the compound, how does the MIC read?
Its MIC is 25 mg/L (≈ 73.1 µM).

With `c1coc(-c2cc(-c3ccc(-n4cccc4)cc3)on2)c1` as the compound, how does the MIC read?
Its MIC is 25 mg/L (≈ 90.5 µM).

Which MIC does the source give for `CC(=O)N1N=C(c2ccc(-n3cccc3)cc2)CC1c1ccco1` (centres undefined) here?
Its MIC is 25 mg/L (≈ 78.3 µM).

Which MIC does the source give for `O=C(/C=C/c1cccc(Oc2ccccc2)c1)c1ccc(-n2cccc2)cc1` here?
Its MIC is 25 mg/L (≈ 68.4 µM).

`Cc1ccc(C)n1-c1ccccc1NC(=S)Nc1ccc(Cl)cc1` was tested. Which MIC did it give?
Its MIC is 50 mg/L (≈ 140 µM).

How did the MIC turn out when `CC(=O)N1N=C(c2ccc(-n3cccc3)cc2)CC1c1ccccc1Cl` (centres undefined) was run?
Its MIC is 25 mg/L (≈ 68.7 µM).

How did the MIC turn out when `COc1ccc(-c2cc(-c3ccc(-n4cccc4)cc3)on2)cc1OC` was run?
The MIC was 12.5 mg/L (≈ 36.1 µM).

For `c1ccc(-c2cc(-c3ccc(-n4cccc4)cc3)on2)cc1`, which MIC is on record?
The MIC was 100 mg/L (≈ 349 µM).

How did the MIC turn out when `Cc1ccc(-c2cc(-c3ccc(-n4cccc4)cc3)on2)cc1` was run?
Its MIC is 12.5 mg/L (≈ 41.6 µM).

For `COc1ccc(C2CC(c3ccc(-n4cccc4)cc3)=NN2C(C)=O)c(OC)c1` (centres undefined), which MIC is on record?
The MIC was 6.25 mg/L (≈ 16 µM).

With `Cc1ccc(C)n1-c1ccccc1NC(=S)Nc1ccc([N+](=O)[O-])cc1` as the compound, how does the MIC read?
The MIC was 50 mg/L (≈ 136 µM).

Which MIC does the source give for `O=C(/C=C/c1c(Cl)cccc1Cl)c1ccc(-n2cccc2)cc1` here?
The MIC was 25 mg/L (≈ 73.1 µM).

With `O=C(/C=C/c1cccc(Br)c1)c1ccc(-n2cccc2)cc1` as the compound, how does the MIC read?
The MIC was 100 mg/L (≈ 284 µM).

For `CC(=O)N1N=C(c2ccc(-n3cccc3)cc2)CC1c1cccc(Cl)c1Cl` (centres undefined), which MIC is on record?
Its MIC is 25 mg/L (≈ 62.8 µM).

With `O=C(/C=C/c1ccccc1Br)c1ccc(-n2cccc2)cc1` as the compound, how does the MIC read?
Its MIC is 50 mg/L (≈ 142 µM).

How did the MIC turn out when `CC(=O)N1N=C(c2ccc(-n3cccc3)cc2)CC1c1ccc(F)cc1` (centres undefined) was run?
Its MIC is 12.5 mg/L (≈ 36 µM).

For `O=C(/C=C/c1ccco1)c1ccc(-n2cccc2)cc1`, which MIC is on record?
The MIC was 50 mg/L (≈ 190 µM).

Which MIC does the source give for `COc1cccc(/C=C/C(=O)c2ccc(-n3cccc3)cc2)c1` here?
The MIC was 25 mg/L (≈ 82.4 µM).

With `Cc1ccc(C)n1-c1ccccc1NC(=S)Nc1cccc(Cl)c1` as the compound, how does the MIC read?
Its MIC is 50 mg/L (≈ 140 µM).

With `O=C(/C=C/c1ccc(F)cc1)c1ccc(-n2cccc2)cc1` as the compound, how does the MIC read?
The MIC was 12.5 mg/L (≈ 42.9 µM).

With `CC(=O)N1N=C(c2ccc(-n3cccc3)cc2)CC1c1cccc(Br)c1` (centres undefined) as the compound, how does the MIC read?
Its MIC is 50 mg/L (≈ 122 µM).

With `CC(=O)N1N=C(c2ccc(-n3cccc3)cc2)CC1c1ccc(C)cc1` (centres undefined) as the compound, how does the MIC read?
The MIC was 6.25 mg/L (≈ 18.2 µM).

How did the MIC turn out when `Cc1ccc(C)n1-c1ccccc1NC(=S)Nc1cccc(Br)c1` was run?
The MIC was 50 mg/L (≈ 125 µM).

`c1ccc(Oc2cccc(-c3cc(-c4ccc(-n5cccc5)cc4)on3)c2)cc1` was tested. Which MIC did it give?
The MIC was 12.5 mg/L (≈ 33 µM).

How did the MIC turn out when `COc1ccc(/C=C/C(=O)c2ccc(-n3cccc3)cc2)cc1OC` was run?
The MIC was 25 mg/L (≈ 75 µM).

For `CC(=O)N1N=C(c2ccc(-n3cccc3)cc2)CC1c1cccc(Oc2ccccc2)c1` (centres undefined), which MIC is on record?
Its MIC is 12.5 mg/L (≈ 29.7 µM).

Which MIC does the source give for `COc1ccccc1NC(=S)N1N=C(c2ccc(O)c(C)c2)CC1c1c(Cl)cccc1Cl` (centres undefined) here?
The MIC was 1.66 mg/L (≈ 3.41 µM).

For `O=C(/C=C/c1ccc(Cl)cc1)c1ccc(-n2cccc2)cc1`, which MIC is on record?
The MIC was 50 mg/L (≈ 162 µM).

Which MIC does the source give for `CC[C@@H](CO)NCCN[C@@H](CC)CO` [ETHAMBUTOL] here?
Its MIC is 0.5 mg/L (≈ 2.45 µM).

`CO[C@H]1/C=C/O[C@@]2(C)Oc3c(C)c(O)c4c(O)c(c(/C=N/N5CCN(C)CC5)c(O)c4c3C2=O)NC(=O)/C(C)=C\C=C\[C@H](C)[C@H](O)[C@@H](C)[C@@H](O)[C@@H](C)[C@H](OC(C)=O)[C@@H]1C` [RIFAMPIN] was tested. Which MIC did it give?
The MIC was 0.4 mg/L (≈ 0.486 µM).

— ChEMBL document CHEMBL3745673, “Synthesis, antimycobacterial screening and ligand-based molecular docking studies on novel pyrrole derivatives bearing pyrazoline, isoxazole and phenyl thiourea moieties” (Eur J Med Chem, 2016)
